Compound activity as filed in PubChem BioAssay.
Tb MetRS inh: Trypanosoma brucei MetRS inhibition; inhibition, % at 11.9 µM; purified T. brucei MetRS, ATP depletion, Kinase-Glo luminescence; 360,000 compounds, 0.4% hits; AID 624268;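 active means inhibition above a per-plate cutoff of the control wells' mean inhibition plus 3 SD, cut at about 5.5% in these data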
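Measured by: Kinase-Glo luciferase luminescence reporting remaining unconsumed ATP. Material: purified T. brucei MetRS enzyme. Doses: 11.9 µM compound single dose, 0.9% DMSO. Medium: HEPES buffer containing pyrophosphatase, BSA, spermine, DTT. Times: 15 min preincubation, 2 h reaction, all 25 °C. Reagent: methionine, ATP and bulk E. coli tRNA.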
sPLA2-III inh: Blocks human group III sPLA2 activity; Q9NZ20; QFRET BODIPY PC-A2 liposome hydrolysis, fluorescence; inhibition, % at 12.2 µM; 370,000 compounds, 0.56% hits; AID 743126;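 active means inhibition above mean plus 3 SD of compounds lying within the high and low control bounds, cut at about 19% in these data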
PLCg1 inh: PLC-gamma1 (human) inhibition, primary screen. P19174. purified PLC-gamma1, fluorogenic substrate, fluorescence. inhibition, % at 12.2 µM. 370,000 compounds, 0.84% hits; in the data active means inhibition above about 9.5%
Target sequence (P19174 whole entry, looked up): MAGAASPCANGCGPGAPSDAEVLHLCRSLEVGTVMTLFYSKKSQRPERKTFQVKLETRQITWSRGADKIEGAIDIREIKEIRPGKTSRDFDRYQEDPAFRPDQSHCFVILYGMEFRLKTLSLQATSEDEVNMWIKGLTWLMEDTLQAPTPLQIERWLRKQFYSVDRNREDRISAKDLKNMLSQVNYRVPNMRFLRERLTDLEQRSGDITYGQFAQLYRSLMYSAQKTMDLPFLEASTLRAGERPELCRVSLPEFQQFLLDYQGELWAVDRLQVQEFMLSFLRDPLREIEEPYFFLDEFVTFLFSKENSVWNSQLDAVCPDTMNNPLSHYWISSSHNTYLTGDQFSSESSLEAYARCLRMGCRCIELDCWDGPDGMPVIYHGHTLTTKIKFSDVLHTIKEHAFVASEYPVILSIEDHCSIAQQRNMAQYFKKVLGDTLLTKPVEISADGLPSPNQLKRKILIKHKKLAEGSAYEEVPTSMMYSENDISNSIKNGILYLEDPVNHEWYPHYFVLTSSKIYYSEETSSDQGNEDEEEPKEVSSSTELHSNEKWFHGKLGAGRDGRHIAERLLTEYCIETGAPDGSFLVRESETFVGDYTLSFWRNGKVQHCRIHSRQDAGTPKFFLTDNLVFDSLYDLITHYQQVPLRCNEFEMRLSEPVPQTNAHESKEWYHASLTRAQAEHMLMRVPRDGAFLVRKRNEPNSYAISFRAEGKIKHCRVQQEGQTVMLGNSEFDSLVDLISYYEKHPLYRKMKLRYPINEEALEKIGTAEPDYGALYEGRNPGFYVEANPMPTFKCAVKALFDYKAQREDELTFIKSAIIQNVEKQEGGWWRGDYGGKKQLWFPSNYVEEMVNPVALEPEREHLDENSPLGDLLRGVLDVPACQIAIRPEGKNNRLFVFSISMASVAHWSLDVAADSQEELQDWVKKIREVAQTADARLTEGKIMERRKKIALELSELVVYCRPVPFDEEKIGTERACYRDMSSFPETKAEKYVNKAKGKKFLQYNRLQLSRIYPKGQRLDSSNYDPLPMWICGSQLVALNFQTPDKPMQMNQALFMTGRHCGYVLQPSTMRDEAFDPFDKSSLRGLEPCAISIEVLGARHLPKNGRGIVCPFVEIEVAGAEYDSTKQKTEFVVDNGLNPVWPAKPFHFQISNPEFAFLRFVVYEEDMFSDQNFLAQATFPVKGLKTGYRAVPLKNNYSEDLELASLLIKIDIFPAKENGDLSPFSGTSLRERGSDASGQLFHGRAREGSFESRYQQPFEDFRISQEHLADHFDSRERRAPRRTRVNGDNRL
PLCb3 inh: blocks human PLC-beta3 enzyme activity | inhibition, % at 12.2 µM | AID 720704 | Purified PLC-beta3, fluorogenic substrate, fluorescence | 370,000 compounds, 0.18% hits | Q01970; in the data active means inhibition above about 11%
hGIII sPLA2 conf: human GIII-sPLA2 inhibition, confirmation. shares compounds with sPLA2-III inh. recombinant hGIII-sPLA2, BODIPY PC-A2 QFRET fluorescence. inhibition, % at 12.2 µM. 2,000 compounds, 34% hits;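 active means mean inhibition across triplicates above the hit cutoff set in the earlier primary screen, cut at about 19% in these data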
BODIPY interf: counter-screen for HGIII-sPLA2 inhibitors: 535nm fluorescence interference; BODIPY FL product fluorescence interference, QFRET; shares compounds with sPLA2-III inh; inhibition, % at 12.2 µM; 2,000 compounds, 8.5% hits;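 active means average inhibition above the solvent-only control mean plus 3 SD, cut at about 6% in these data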
535nm interf DR: 535nm optical interference dose response, HGIII-sPLA2 counter-screen. shares compounds with sPLA2-III inh. BODIPY FL product fluorescence interference, cell-free. IC50, µM. 240 tested, under 10 active. AID 743455;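 active means IC50 at or below 10 µM; inactive means IC50 above 10 µM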
Hits are given with their value; - = inactive; . = no result shown. In the library only some 1.9% were active in any assay of this set; here they are far more common.

SMILES	Tb MetRS inh	sPLA2-III inh	PLCg1 inh	PLCb3 inh	hGIII sPLA2 conf	BODIPY interf	others
O=C(CSc1cccc[n+]1[O-])Nc1cc2c(cc1Cl)C(=O)c1ccccc1C2=O	-	19	-	-	-	6.5
CCn1cc(C(=O)Nc2sc(C)c(C)c2C(=O)OC)cn1	-	20	-	-	-	-
O=C(O)CCC(=O)c1ccc(-c2ccccc2)cc1	-	-	-	-	.	.
CCN(CC)c1ccc(/C=N/NC(=O)c2ccc3nc[nH]c3c2)c(O)c1	-	.	.	.	.	.
COc1cccc(/C=N/n2c(-c3cc(C)[nH]n3)n[nH]c2=S)c1	-	19	-	-	23	-
COc1cc(O)c2c(=O)c3c(O)ccc(O)c3oc2c1	-	22.1	-	-	-	-
O=C(NNc1nc(-c2ccc(F)cc2)cs1)c1ccccc1	-	29	-	-	40	8.1
CC1CCCCC1NC(=O)CCn1c(=S)[nH]c2ccccc2c1=O (stereo not given)	-	21	-	-	20	-
COC(=O)[C@@]12CCCCC=C1N(CCc1ccc(Cl)cc1)C(=O)[C@H]2CC(=O)NCCc1ccccc1OC	.	-	-	-	.	.
CNC(C)C(=O)NC(C(=O)N1CCCC1C(=O)Nc1cccc2ncccc12)C(C)C (stereo not given)	.	-	-	-	.	.
C[C@@H](CO)N(CCc1cn(Cc2ccccc2)nn1)S(=O)(=O)c1ccccc1Br	.	-	-	-	.	.
COc1c(O)c(O)c2oc(-c3ccccc3)cc(=O)c2c1OC	-	31.9	-	-	-	-
CC(Cl)C(=O)N1CCC(C(=O)NCC2COc3ccccc3O2)CC1 (stereo not given)	.	-	-	-	.	.
S=C(NCCc1ccccc1)N/N=C/c1cccs1	-	20	-	-	20	-
CCN1CCN(/C=N/c2nc(C)cs2)CC1	-	94	-	-	-	-
COc1ccc(CN2C[C@]3(C=C(C)Cn4c(=O)n(-c5ccccc5)c(=O)n43)N=C2NC(=O)c2ccccc2)c(OC)c1	.	-	-	-	.	.
COc1ccc(/C=C2\SC(=O)N(CC(=O)NNC(=O)c3ccccc3O)C2=O)cc1OC	-	21	-	-	-	-
CCCN(CCC)C(=O)C[n+]1cccc(/C=N/O)c1	-	20	-	-	-	-
COc1ccc(CNCC#Cc2ccccc2)c(OC)c1	.	-	-	-	.	.
Clc1ccc(SCCOCCN2CCOCC2)cc1	-	-	-	-	.	.
CCCC(=O)NC(c1ccc(OC)cc1)c1ccc2cccnc2c1O (stereo not given)	-	24	-	-	-	-
O=C(Cc1ccc(Cl)c(Cl)c1)Nc1ccc(S(=O)(=O)Nc2ccon2)cc1	.	-	-	-	.	.
CCCCn1c(SCc2nc(N)nc(N3CCCCC3)n2)nc2c1c(=O)n(C)c(=O)n2C	-	21	-	-	-	-
Cc1cc(=O)[nH]c(SCC(=O)N2CCCC(C)C2)n1 (stereo not given)	-	-	-	-	.	.
O=C(Nc1nc(-c2ccccn2)cs1)c1ccco1	-	20	-	-	-	-
SMILES	Tb MetRS inh	sPLA2-III inh	PLCg1 inh	PLCb3 inh	hGIII sPLA2 conf	BODIPY interf	others
CSCC[C@H](NC(=O)c1ccc2ccccc2c1)C(=O)N1CCC2(CC1)NCCc1[nH]cnc12	-	-	-	-	.	.
CC1=CC(C)(C)NC(=S)N1c1cccc2ccccc12	-	20	-	-	31	-	535nm interf DR=-
N#Cc1ccc(Cn2ccc3ccc(-c4ccc5ccn(C(=O)C6CC6)c5c4)cc32)cc1	.	-	-	-	.	.
O=C(NNc1ccccc1[N+](=O)[O-])Nc1ccc(Cl)c(Cl)c1	-	27	-	-	28	9.8
COc1ccc(CCNC(=O)Nc2nc(C(N)C3CCCCC3)cs2)cc1OC (stereo not given)	-	22	-	-	-	-
CC(C)(C)CC(C)(C)NC(=S)Nc1ccc(S(=O)(=O)N2CCOCC2)cc1	-	-	-	-	.	.
O=C(NC(=S)NNC(=O)c1ccco1)c1ccccc1	-	-	-	-	.	.
O=C(c1ccncc1F)N1CCC(n2nnc3ncccc32)CC1	.	-	-	-	.	.
COc1cccc(OCC(=O)NNC(=O)c2ccc3ccccc3c2O)c1	-	36	-	-	33	-	535nm interf DR=-
CC(=O)Nc1sc2c(c1-c1nc3ccccc3s1)CCCN(C(C)C)C2	.	-	-	-	.	.
CNc1nn(-c2cccc(Cl)c2)nc1N	-	21.6	-	-	35.2	-	535nm interf DR=-
CC12CC3(C)CC(C)(C1)CC(C(=O)NC(=S)N1CCOCC1)(C2)C3	-	20	-	-	23	-
Cc1cccc(N2CCN(C(=O)CCN3C(=S)NC(C)(C)CC3C)CC2)c1C (stereo not given)	-	28	-	-	-	-
COC(=O)c1ccc(NCc2cc(O)ccc2O)cc1O	-	-	-	-	.	.
CCN(CC)c1ccc(/C=N/NC(=S)NC)c(O)c1	-	21	-	-	37	-	535nm interf DR=-
O=C(O)/C=C/C(=O)Nc1ccc(C2(c3ccc(NC(=O)/C=C/C(=O)O)cc3)c3ccccc3-c3ccccc32)cc1	-	22	-	-	-	-
Cc1cccc2sc(=S)[nH]c12	-	24	-	-	20	-
CC(C)CC(N)c1csc(NC(=O)NCCc2ccccc2)n1 (stereo not given)	-	-	-	-	.	.
CCOc1ccc(NC(=S)NC(=O)c2c(Br)cnn2C)c([N+](=O)[O-])c1	-	-	-	-	.	.
S=c1nc[nH]c2c1[nH]c1ccc(Cl)cc12	-	20	-	-	-	-
NC(c1csc(Nc2nncc3ccccc23)n1)C1CCCCC1 (stereo not given)	-	20	-	-	-	-
CCOCCCn1c(-c2ccc(Cl)cc2)n[nH]c1=S	-	21.9	-	-	-	-
COc1cc2c(cc1NC(=O)CSc1nnc(-c3cccc(Cl)c3)n1Cc1ccco1)oc1ccccc12	.	-	-	-	.	.
CCN(CC)C(=O)c1[nH]cnc1C(=O)N[C@@H](C)c1ccccc1	-	-	-	-	.	.
O=S1(=O)c2c(NCc3ccco3)cccc2Oc2ccccc2CN1Cc1cn(Cc2ccc(C(F)(F)F)cc2)nn1	.	-	-	-	.	.
CCCCc1nnc(NC(=O)c2ccc(-n3cncn3)c([N+](=O)[O-])c2)s1	-	-	-	-	.	.
C[C@H]1CCCN1c1ccc2c(c1)OCCCN(C1CC1)S2(=O)=O	.	-	-	-	.	.
O=C(NC(=S)NNC(=O)c1ccccc1O)c1ccc([N+](=O)[O-])cc1	-	39	-	-	29	-	535nm interf DR=-
